Reference: ChEMBL document CHEMBL4052826, “Design and Synthesis of Novel Reactive Oxygen Species Inducers for the Treatment of Pancreatic Ductal Adenocarcinoma” (J Med Chem, 2018)
Active and inactive are the calls of the source. The calls are words filed in the database; no cut-off is given here.

How the values were obtained:
Format in all cases: functional, cell-based
[1] = tested on: MIA PaCa-2; assay: Cytotoxicity against human MIAPaCa2 cells assessed as decrease in cell proliferation after 72 hrs in presence of NAC by MTT assay
Method in brief: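 MIA PaCa-2 cells were treated for 72 h with compound in the presence of 5 mM NAC. Viability was read by MTT (final 300 μg/mL, 3 h, A570). Mean ± SD of three independent experiments.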

[2] = tested on: MIA PaCa-2; assay: Inhibition of mtDNA transcription from LSP promoter in human MIAPaCa2 cells after 4 hrs by Bru-seq analysis
Method in brief: (§1)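 MIA PaCa-2 cells were seeded at 4×10^6 per 10 cm dish and treated the next day for 4 h, with DMSO as control. Bromouridine (2 mM final) was added for the last 30 min. Total RNA was isolated in TRIZOL, and Bru-labelled RNA was immunocaptured, made into cDNA libraries and deep-sequenced. Read-out was nascent signal across mitochondrial heavy-strand (HSP2) and light-strand (LSP) transcripts.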

[3] = tested on: MIA PaCa-2; assay: Inhibition of mtDNA transcription from HSP2 promoter in human MIAPaCa2 cells after 4 hrs by Bru-seq analysis; method in brief: as §1
[4] = tested on: PANC-1; assay: Cytotoxicity against human PANC1 cells assessed as decrease in cell proliferation after 72 hrs by MTT assay; conditions: PANC-1, 72 h
Method in brief: (§2)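 MTT assay. Cells (3000–8000/well) attached overnight in RPMI1640 with 10% FBS; the GR line was kept with 200 nM gemcitabine. Serial dilutions (30 nM–10 μM for most lines) were applied for 72 h. MTT was added at a final 300 μg/mL for 3 h at 37°C, formazan was dissolved in DMSO and A570 read. Inhibition = (1 − OD treated/OD control) × 100. IC50 given as mean ± SD, three independent experiments.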

[5] = tested on: BXPC-3; assay: Cytotoxicity against human BxPC3 cells assessed as decrease in cell proliferation after 72 hrs by MTT assay; conditions: BXPC-3, 72 h; method in brief: as §2
[6] = tested on: MIA PaCa-2; assay: Cytotoxicity against human MIAPaCa2 cells assessed as decrease in cell proliferation after 72 hrs by MTT assay; conditions: MIA PaCa-2, 72 h; method in brief: as §2

SMILES | Activity [1] | inhibition [2] | inhibition [3] | IC50 [4] | IC50 [5] | IC50 [6]
OO | inactive | – | – | – | – | –
CC[C@@]1(O)C(=O)OCc2c1cc1n(c2=O)Cc2cc3ccccc3nc2-1 | – | inactive | inactive | – | – | –
O=C1C(Nc2ccc(Oc3ccccc3)cc2)=CC(=O)c2ncncc21 | – | – | – | 1.8 µM | 3.6 µM | 3.7 µM
COc1cc(NC2=CC(=O)c3ncncc3C2=O)cc(OC)c1 | – | – | – | 7.2 µM | 16.3 µM | 7.7 µM
CCOC(=O)c1ccc(NC2=CC(=O)c3ncncc3C2=O)cc1 | – | – | – | 1.6 µM | 5.9 µM | 5.5 µM
Nc1ccc(C(=O)NCCC[P+](c2ccccc2)(c2ccccc2)c2ccccc2)cc1 | – | – | – | > 30 µM | > 30 µM | > 30 µM
O=C1C(Nc2ccc(-c3ccc(F)cc3)cc2)=CC(=O)c2ncncc21 | – | – | – | 3.2 µM | 4.4 µM | 3.5 µM
